Each structure is given as a SMILES string. Calls of active or inactive are those of the source. No cut-off for these calls is given here. Where only a bound is given, the exact number is not on record here.

Data set [1] concerns Respiratory syncytial virus. Put plainly: Antiviral activity against RSV infected human Hep2 cells assessed as plaque reduction […] by plaque reduction assay. It is filed as functional, HEp-2. Details: scale not given: the % may be the effect or the level left. For orientation: Plaques are areas of infected cells; plaque reduction assays count them against a control.
Data set [2] has as its system Respiratory syncytial virus. Put plainly: Antiviral activity against RSV infected human Hep2 cells assessed as reduction of plaque formation pretreated 2 hrs before viral infection. The following applies: HEp-2. It counts as functional, organism-based. The method, boiled down:
(§1)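 Plaque reduction in HEp-2 cells with compound added either 2 h before infection or 6 h after. Duplicate wells per dilution. Percent plaque reduction calculated against compound-free infected wells. Four independent experiments.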

Data set [3] has as its system Respiratory syncytial virus. Put plainly: Antiviral activity against RSV infected human Hep2 cells assessed as reduction of plaque formation treated 6 hrs after viral infection. The following applies: HEp-2. It counts as functional, organism-based. In short, it runs like this:
as §1

Data set [4] relates to Respiratory syncytial virus. Put plainly: Antiviral activity against RSV A2 infected human Hep2 cells after 5 days by plaque reduction assay. It is filed as functional, organism-based. The following applies: A2, HEp-2, 120 h. The method, boiled down: (§2)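 HEp-2 monolayers in six-well plates infected with 0.2 ml of 500 PFU/ml virus. After 2 h, overlaid with DMEM, 2% FBS, 0.6% agarose plus compound dilution series. Incubated 5 days, formaldehyde-fixed, plaques stained with methylene blue or immunostained and counted. Activity expressed as percent of plaques in untreated infected wells.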

Data set [5] is described as follows: Cytotoxicity against RSV RSS infected human Hep2 cells up to 50 uM after 6 days by XTT assay. It is filed as cell-based. The following applies: hep-2, 144 h. In short, it runs like this:
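Uninfected cell-control plates run in parallel with the RSV XTT assay. HEp-2 cells at 4 × 10³ per well in DMEM/10% FBS, serial compound dilutions with 0.5% DMSO, 6 days. Viability by XTT. CC50 is the concentration giving 50% compound-induced cell death.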
In general terms: Tetrazolium dyes change colour on reduction, which living cells bring about.

Data set [6] has as its system Respiratory syncytial virus. Put plainly: Antiviral activity against RSV RSS infected human Hep2 cells assessed as reduction of viral antigen synthesis after 3 days by ELISA. It counts as functional, organism-based. The following applies: HEp-2, 72 h. In short, it runs like this:
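HEp-2 cells seeded at 5 × 10³ per well in DMEM/10% FBS for 24 h, infected with RSV RSS at MOI about 0.02, serial compound dilutions for 3 days. Cells fixed and permeabilised in methanol-acetone, blocked in milk-Tween. Probed with mouse anti-RSV monoclonal then HRP anti-mouse. Developed with o-phenylenediamine/H2O2, absorbance […].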

For data set [7], the system named is Respiratory syncytial virus. Put plainly: Antiviral activity against RSV Long infected human Hep2 cells after 5 days by plaque reduction assay. It is filed as functional, organism-based. The following applies: HEp-2, 120 h. In short, it runs like this:
as §2

Data set [8] can be described thus: Cytotoxicity against RSV RSS infected human Hep2 cells after 6 days by XTT assay. It is filed as cell-based, HEp-2.
Data set [9] relates to Respiratory syncytial virus. Briefly: Antiviral activity against plaque picked RSV604-resistant RSV RSS from passage 2 in human Hep2 cells by plaque reduction assay. The following applies: HEp-2. It is filed as functional, organism-based. In short, it runs like this:
as §2

Data set [10] concerns Respiratory syncytial virus. Put plainly: Drug resistance, ratio of EC50 for plaque picked A-33903-resistant RSV RSS from passage 2 to EC50 for DMSO-passaged wild type RSV RSS. It counts as functional.
For data set [11], the system named is Respiratory syncytial virus. Briefly: Antiviral activity against RSV RSS infected human Hep2 cells assessed as inhibition of virus-induced cell death after 6 days by XTT assay. It counts as functional, organism-based. The following applies: HEp-2, 144 h. In short, it runs like this:
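HEp-2 cells seeded at 4 × 10³ per well in DMEM with 10% FBS, infected next day with RSV RSS dosed to give about 80% cytopathic effect by day 6. Serial compound dilutions (top 10 μM, 0.5% DMSO) present throughout. Viability read by XTT reduction after 6 days. EC50 taken as 50% reduction in virus-induced cell death.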

In data set [12] the test system is Respiratory syncytial virus. Put plainly: Antiviral activity against DMSO-passaged wild type RSV RSS infected human Hep2 cells by plaque reduction assay. It counts as functional, organism-based. The following applies: HEp-2. The method, boiled down:
as §2

The test system of data set [13] is Respiratory syncytial virus. Put plainly: Antiviral activity against plaque picked A-33903-resistant RSV RSS from passage 2 in human Hep2 cells by plaque reduction assay. It counts as functional, organism-based. The following applies: HEp-2. The method, boiled down: as §2
For data set [14], the system named is Respiratory syncytial virus. Briefly: Drug resistance, ratio of EC50 for plaque picked RSV604-resistant RSV RSS from passage 2 to EC50 for DMSO-passaged wild type RSV RSS. It is filed as functional.
Data set [15] deals with Respiratory syncytial virus. Briefly: Antiviral activity against RSV RSS infected human Hep2 cells after 5 days by plaque reduction assay. It counts as functional, organism-based. The following applies: HEp-2, 120 h. In short, it runs like this:
as §2

Data set [16] deals with Respiratory syncytial virus. Briefly: Antiviral activity against RSV B infected human Hep2 cells after 5 days by plaque reduction assay. It counts as functional, organism-based. The following applies: HEp-2, 120 h. The method, boiled down:
as §2

A short description of data set [17]: Therapeutic index, CC50 for human Hep2 cells to EC50 for RSV RSS. It counts as cell-based, HEp-2. The following applies: read-out: Ratio CC50/EC50. In short, it runs like this: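 Ratio of CC50 from uninfected HEp-2 XTT control plates to EC50 from RSV RSS-infected XTT plates, both read after 6 days.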

Regarding `O=c1n(Cc2nc3ccccc3n2CCCCO)c2cnccc2n1C1CC1`, the Activity in data set [1] turned out to be 50%. Further, in data set [2], the result was Active. In addition, in data set [3], the result was inactive.

The EC50 is the concentration at which the effect is half-maximal. The CC50 is the concentration giving 50% cytotoxicity. Take `CC(=O)NC1N=C(c2ccccc2)c2ccccc2NC1=O` (configuration not stated): the concentration for a half-maximal effect (EC50) is 15.1 µM in data set [4]; 10.1 µM in [6]; 7.2 µM in data set [7]; greater than 100 µM in data set [9]; 9.6 µM in [11]; 8.1 µM in [12]. Moreover, the concentration giving a half-maximal response (EC50) stood at 27.6 µM in data set [13], 9.7 µM in data set [15] and 3.5 µM in data set [16]. In addition, the Activity result in data set [5] is reported as “Non-toxic”. Also, in data set [8], the CC50 at 144 h is greater than 50 µM. The “fold change (FC)” value is 3.1 in data set [10] and greater than 12.3 in data set [14]. The selectivity ratio in data set [17] is greater than 5.

Values taken from ChEMBL document CHEMBL1143412, “RSV604, a novel inhibitor of respiratory syncytial virus replication” (Antimicrob Agents Chemother, 2007).
